According to ChEMBL document CHEMBL1153378, “Synthesis and evaluation of myxochelin analogues as antimetastatic agents” (Bioorg Med Chem, 2009):
The source made the active and inactive calls. The calls are words filed in the database; no cut-off is given here.

What was measured:
[1] = Cytotoxicity against mouse 26-L5 cells after 24 hrs; format: functional, cell-based
In short: (§1)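 Murine colon 26-L5 carcinoma cells at 1 × 10⁴ cells/well in RPMI with 10% FCS and L-glutamine, exposed to test compound at various concentrations (DMSO solutions) for 24 h. Wells PBS-washed, crystal violet stain 30 min, dye extracted with 30% acetic acid, absorbance read at 590 nm. Mean ± SD; Student's two-tailed t-test vs control.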

[2] = Antiinvasive activity against mouse 26-L5 cells assessed as inhibition of cell invasion at 2.5 uM by Matrigel assay; format: functional
[3] = Antiinvasive activity against mouse 26-L5 cells assessed as inhibition of cell invasion by Matrigel assay; format: functional, cell-based
[4] = Cytotoxicity against mouse 26-L5 cells at 7.5 uM after 24 hrs; format: functional; in short: as §1
[5] = Cytotoxicity against mouse 26-L5 cells at 5.6 uM after 24 hrs; format: functional; in short: as §1
Mus musculus [6] = organism: Mus musculus; test: Inhibition of mouse 26-L5 cells adhesion to extracellular matrix proteins at 2.5 uM after 24 hrs by crystal violet assay; format: functional
In short: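 Colon 26-L5 cells pre-treated with compound 24 h at 37 °C, 5% CO₂, then resuspended in RPMI/10% FCS/L-glutamine and seeded at 4 × 10⁴ cells/well on fibronectin- or Matrigel-coated wells. Attachment 1 h at 37 °C; non-adherent cells aspirated; adherent cells fixed in 20% formalin 4 °C 1 h, crystal violet stained 30 min. Mean ± SD, two-tailed t-test.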

[7] = molecular target: 72 kDa type IV collagenase (Mus musculus) (UniProt P33434); test: Inhibition of MMP2 in mouse 26-L5 cells at 0.25 uM by gelatin based zymography assay; format: cell-based
In short: (§2)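 Gelatin zymography: conditioned medium of colon 26-L5 cells run non-reducing on 10% SDS–PAGE with 0.1% gelatin. Gels rinsed twice 1 h at room temperature (50 mM Tris–HCl, 2.5% Triton X-100, 5 mM CaCl₂, 0.05% NaN₃), strips incubated 24 h at 37 °C in reaction buffer with test compound at various concentrations, then Coomassie stained. Mean ± SD, two-tailed t-test.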

[8] = Antimetastatic activity against mouse 26-L5 cells xenografted BALB/c mouse assessed as inhibition of lung tumor metastasis at 50 mg/kg, ip dosed once daily for 14 days; format: functional; details: 336 h, route intraperitoneal
In short: (§3)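 BALB/c mice injected iv via tail vein with colon 26-L5 cells in cold PBS; compound given ip at 50 mg/kg (1 mg/mouse in 200 µL PBS); controls received 200 µL PBS. Body weight followed; mice killed 14 days after inoculation, lungs fixed in Bouin's solution, surface colonies counted under dissecting microscope. Student's two-tailed t-test.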

Mus musculus [9] = test: Toxicity in mouse 26-L5 cells xenografted BALB/c mouse assessed as body weight loss at 50 mg/kg, ip dosed once daily for 14 days; format: organism-based; set-up: dose 50 mg/kg, route intraperitoneal; details: in vivo, 336 h; in short: as §3
Mus musculus [10] = organism: Mus musculus; test: Inhibition of cell migration of mouse 26-L5 cells at 2.5 uM by Matrigel assay; format: functional
[11] = molecular target: Matrix metalloproteinase-9 (Mus musculus) (UniProt P41245); test: Inhibition of MMP9 in mouse 26-L5 cells at 0.25 uM by gelatin based zymography assay; format: cell-based; in short: as §2
[12] = molecular target: Matrix metalloproteinase-9 (Mus musculus) (UniProt P41245); test: Inhibition of MMP9 in mouse 26-L5 cells at 2.5 uM by gelatin based zymography assay; format: cell-based; in short: as §2
[13] = molecular target: 72 kDa type IV collagenase (Mus musculus) (UniProt P33434); test: Inhibition of MMP2 in mouse 26-L5 cells at 2.5 uM by gelatin based zymography assay; format: cell-based; in short: as §2

Chain of Matrix metalloproteinase-9 (Mus musculus) (P41245 whole entry): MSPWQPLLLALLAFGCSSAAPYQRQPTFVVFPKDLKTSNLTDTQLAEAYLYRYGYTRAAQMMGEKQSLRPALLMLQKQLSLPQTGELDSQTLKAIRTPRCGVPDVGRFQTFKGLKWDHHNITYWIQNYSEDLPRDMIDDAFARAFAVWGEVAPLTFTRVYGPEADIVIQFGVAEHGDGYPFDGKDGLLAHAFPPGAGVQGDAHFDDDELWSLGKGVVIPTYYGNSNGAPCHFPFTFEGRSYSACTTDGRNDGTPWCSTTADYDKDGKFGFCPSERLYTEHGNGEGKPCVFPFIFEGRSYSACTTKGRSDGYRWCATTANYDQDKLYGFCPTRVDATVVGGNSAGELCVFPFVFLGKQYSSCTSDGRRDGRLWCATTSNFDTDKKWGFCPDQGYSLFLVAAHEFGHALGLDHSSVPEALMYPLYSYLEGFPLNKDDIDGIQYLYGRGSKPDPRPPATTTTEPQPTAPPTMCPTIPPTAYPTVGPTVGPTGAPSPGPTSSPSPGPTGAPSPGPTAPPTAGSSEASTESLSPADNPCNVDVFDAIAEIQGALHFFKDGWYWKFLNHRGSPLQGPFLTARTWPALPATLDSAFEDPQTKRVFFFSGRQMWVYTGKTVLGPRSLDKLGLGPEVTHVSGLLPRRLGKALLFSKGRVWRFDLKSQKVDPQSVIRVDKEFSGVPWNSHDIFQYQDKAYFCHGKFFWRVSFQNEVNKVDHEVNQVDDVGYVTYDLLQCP
Chain of 72 kDa type IV collagenase (Mus musculus) (P33434 whole entry): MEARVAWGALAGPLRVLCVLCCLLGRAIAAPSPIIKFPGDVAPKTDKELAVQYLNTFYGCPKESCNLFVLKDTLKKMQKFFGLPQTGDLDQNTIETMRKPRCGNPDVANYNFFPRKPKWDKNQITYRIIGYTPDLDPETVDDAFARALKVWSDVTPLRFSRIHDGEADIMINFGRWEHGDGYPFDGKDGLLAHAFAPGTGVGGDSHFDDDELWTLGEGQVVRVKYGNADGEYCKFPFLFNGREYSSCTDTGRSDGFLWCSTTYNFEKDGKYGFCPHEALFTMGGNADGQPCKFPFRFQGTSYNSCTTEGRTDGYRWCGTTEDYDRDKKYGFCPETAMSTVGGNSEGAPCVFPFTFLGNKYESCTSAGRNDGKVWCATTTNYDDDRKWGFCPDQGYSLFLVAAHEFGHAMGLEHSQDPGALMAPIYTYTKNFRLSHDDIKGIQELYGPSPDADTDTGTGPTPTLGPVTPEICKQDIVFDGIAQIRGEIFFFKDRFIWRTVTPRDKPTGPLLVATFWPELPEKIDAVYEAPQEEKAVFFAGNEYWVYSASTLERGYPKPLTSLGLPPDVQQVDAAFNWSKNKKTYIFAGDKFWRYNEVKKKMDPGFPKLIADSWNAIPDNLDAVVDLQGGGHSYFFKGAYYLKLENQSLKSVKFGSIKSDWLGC

SMILES	IC50 [1]	inhibition at 2.5 µM [2]	IC50 [3]	inhibition at 7.5 µM [4]	other results
O=C(NCCCCCNC(=O)c1cccc(O)c1O)c1cccc(O)c1O	2.7 µM	45%	> 2.5 µM		
COC(=O)[C@H](CCCCNC(=O)c1cccc(O)c1O)NC(C)=O	> 7.5 µM		2.4 µM	0%	
COC(=O)[C@H](CCCCNC(=O)c1cccc(O)c1O)NC(=O)c1cccc(O)c1O	> 7.5 µM		1.5 µM	10%	
O=C(NCCCC[C@H](CO)NC(=O)c1cccc(O)c1O)c1cccc(O)c1O	> 7.5 µM		2.2 µM	30%	
O=C(NCCCC[C@@H](CNC(=O)c1cccc(O)c1O)NC(=O)c1cccc(O)c1O)c1cccc(O)c1O	> 5.6 µM		0.52 µM		inhibition at 5.6 µM [5]: 0%
NC(=O)[C@H](CCCCNC(=O)c1cccc(O)c1O)NC(=O)c1ccccc1	> 7.5 µM		0.26 µM	0%	
COC(=O)[C@H](CCCNC(=O)c1cccc(O)c1O)NC(=O)c1cccc(O)c1O	> 7.5 µM		2.5 µM	45%	
COC(=O)[C@H](CCCCCNC(=O)c1cccc(O)c1O)NC(=O)c1cccc(O)c1O	1.6 µM		1.7 µM		
COC(=O)[C@H](CCCCNC(=O)c1cccc(OC)c1OC)NC(=O)c1cccc(OC)c1OC	> 7.5 µM	25%	> 2.5 µM	0%	
COC(=O)[C@H](CCNC(=O)c1cccc(O)c1O)NC(=O)c1cccc(O)c1O	> 7.5 µM	40%	> 2.5 µM	13%	
COC(=O)[C@H](CCCCNC(=O)c1cccc(O)c1O)NC(=O)c1ccccc1	> 7.5 µM		1 µM	0%	
NC[C@H](CCCCNC(=O)c1cccc(O)c1O)NC(=O)c1cccc(O)c1O	> 7.5 µM		0.73 µM	40%	
COC(=O)[C@H](CCCCNC(=O)c1ccccc1)NC(=O)c1cccc(O)c1O	> 7.5 µM	0%	> 2.5 µM	0%	
NC(=O)[C@H](CCCCNC(=O)c1cccc(O)c1O)NC(=O)c1cccc(O)c1O	> 7.5 µM		0.091 µM	0%	inhibition (Mus musculus [6]): inactive; inhibition [7]: 44%; inhibition in vivo at 50 mg/kg [8]: 35%; Activity (Mus musculus [9]): Non-toxic; inhibition (Mus musculus [10]): inactive; inhibition [11]: 33%
O=C(NCCCC[C@H](NC(=O)c1cccc(O)c1O)C(=O)O)c1cccc(O)c1O	> 7.5 µM	30%	> 2.5 µM	0%	
O=C(NCCCC[C@H](NC(=O)c1cccc(O)c1O)C(=O)NO)c1cccc(O)c1O	> 7.5 µM		0.98 µM	0%	
N#C[C@H](CCCCNC(=O)c1cccc(O)c1O)NC(=O)c1cccc(O)c1O	7.5 µM	45%	> 2.5 µM		
O=C(NCCCC[C@@H](CO)NC(=O)c1cccc(O)c1O)c1cccc(O)c1O	> 7.5 µM		0.59 µM	20%	inhibition (Mus musculus [6]): inactive; inhibition [12]: 39%; inhibition [13]: 35%; inhibition (Mus musculus [10]): inactive
